The subject of assay [1] is 3T3-L1. As to the kind of experiment: Inhibition of mouse 3T3-L1 cell differentiation at 2 uM.
Assay [2] concerns 3T3-L1 (Mus musculus). As to the kind of experiment: Inhibition of [1-14C]sodium acetate uptake in mouse 3T3-L1 cells at 2 uM.
For assay [3], the target named is T1, Peroxisome proliferator-activated receptor gamma (Homo sapiens) (UniProt P37231).
T1 sequence (whole entry): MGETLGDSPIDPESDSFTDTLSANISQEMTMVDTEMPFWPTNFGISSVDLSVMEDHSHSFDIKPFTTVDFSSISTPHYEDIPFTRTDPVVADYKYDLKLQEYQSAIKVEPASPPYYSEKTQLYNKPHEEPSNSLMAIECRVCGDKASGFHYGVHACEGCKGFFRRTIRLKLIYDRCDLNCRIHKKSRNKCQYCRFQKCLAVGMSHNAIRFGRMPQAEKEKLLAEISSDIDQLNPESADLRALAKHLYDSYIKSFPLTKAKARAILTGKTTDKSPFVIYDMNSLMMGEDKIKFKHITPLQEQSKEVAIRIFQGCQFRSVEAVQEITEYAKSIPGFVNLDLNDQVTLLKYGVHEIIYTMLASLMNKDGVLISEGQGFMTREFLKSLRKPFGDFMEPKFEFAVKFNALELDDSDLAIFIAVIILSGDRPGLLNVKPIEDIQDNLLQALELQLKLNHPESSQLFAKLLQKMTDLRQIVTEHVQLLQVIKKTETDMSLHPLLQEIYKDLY
Put plainly: Antagonist activity at pioglitazone-stimulated PPARgamma transcriptional activity in U2OS cells at 1 uM. It is filed as functional, cell-based. Put shortly: (§1)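 U2OS cells transfected with PPARγ expression plasmid, matching reporter plasmid and pCMV-β-galactosidase as internal control; reporter transcriptional activity measured with or without 1 μM pioglitazone stimulation; means of triplicate cultures.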

In assay [4] the test system is 3T3-L1. As to the kind of experiment: Inhibition of mouse 3T3-L1 cell differentiation by oil-red O staining method. The format is functional. An outline of the steps: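 Insulin-induced differentiation of 3T3-L1 pre-adipocytes into adipocytes; reduction in oil-red O stained cells judged under a microscope to give minimal inhibitory concentration.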
Assay [5] has as its target T1, Peroxisome proliferator-activated receptor gamma (Homo sapiens). Put plainly: Activation of PPARgamma transcriptional activity in U20S cells at 0.01 to 1 uM. The conditions noted are these: U2OS. It is filed as functional, cell-based. Put shortly: as §1
Assay [6] addresses T2, Peroxisome proliferator-activated receptor gamma (Homo sapiens, UniProt P37231).
T2 sequence (P37231 whole entry): T1 sequence (whole entry)
As to the kind of experiment: Binding affinity to PPARgamma.

Assay [7] deals with 3T3-L1. Put plainly: Stimulation of mouse 3T3-L1 cells differentiation at 2 to 4 uM in presence of guanosine. The format is functional, cell-based. Put shortly: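 3T3-L1 cells with 50 μM guanosine added to suppress IMPDH-related effects; adipocyte differentiation stimulation examined at 2–4 μM.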
The test system of assay [8] is 3T3-L1. Put plainly: Inhibition of mouse 3T3-L1 cell differentiation assessed as minimal effective concentration by oil-red O staining method.

pKd: −log10 of the molar value. Converted amounts (≈) assume the structure as drawn. The source made the active and inactive calls. No cut-off for these calls is given here.

These results are taken from ChEMBL document CHEMBL1149659 (Bioorg Med Chem Lett, 2007).

One may read the inhibition as how much of the control response was suppressed. The term MIC denotes the least concentration at which growth counts as inhibited. The term pKd denotes the negative decadic logarithm of the Kd, by convention in mol/L. The low end stands for a large Kd, the high end for a small Kd.

With `COC(=O)CC/C(C)=C/Cc1c(OC)c(C)c2c(c1OS(=O)(=O)c1ccc(C)cc1)C(=O)OC2`, the outcome in assay [1] was inactive. As to `COC(=O)CC/C(C)=C/Cc1c(OC)c(C)c2c(c1OC)C(=O)OC2`, the result in assay [1] was inactive. Regarding `COCCOCOc1c(C/C=C(\C)CCC(=O)OC)c(OC(=O)c2cccnc2)c(C)c2c1C(=O)OC2`, in assay [1], the outcome was inactive. Take `CCOC(=O)COc1c(C)c2c(c(O)c1C/C=C(\C)CCC(=O)OC)C(=O)OC2`: in assay [1], the outcome was inactive. In assay [2], this molecule displayed an inhibition of 0%. In the case of `C/C(=C\Cc1c(O)c(C)c2c(c1O)C(=O)OC2)CCC(=O)O`, in assay [1], the result was inactive. Regarding `COC(=O)CC/C(C)=C/Cc1c(O)c2c(c(C)c1OC)COC2=O`, the outcome in assay [1] and in assay [3] was Active. As to `COCCOCOc1c(C/C=C(\C)CCC(=O)OC)c(O)c(C)c2c1C(=O)OC2`, the result in assay [1] was inactive. In assay [2], the inhibition was found to be 10%.

In turn, `C/C=C/C1=CC(=O)[C@@H](O)[C@@H]1O` [TERREIN] came in with an MIC in assay [4] of 81 µM (≈ 12.5 µg/mL).

Regarding `COC(=O)CC/C(C)=C/Cc1c(O)c2c(c(C)c1OC(=O)c1ccncc1)COC2=O`, in assay [1], the result was inactive. In addition, the inhibition in assay [2] stood at 3%. Take `COc1c(C)c2c(c(OC)c1C/C=C(\C)CCC(=O)O)C(=O)OC2`: in assay [1], the outcome was inactive. Consider `COC(=O)CC/C(C)=C/Cc1c(O)c(C)c2c(c1OS(=O)(=O)c1ccc(C)cc1)C(=O)OC2`, for which, in assay [1], the result was inactive.

On to `COC(=O)CC/C(C)=C/Cc1c(O)c2c(c(C)c1OC(=O)c1cccnc1)COC2=O`, for which, in assay [1], the outcome was inactive. Regarding `COc1c(C)c2c(c(OC(C)=O)c1C/C=C(\C)CCC(=O)O)C(=O)OC2`, the result in assay [1] and in assay [3] was Active. Also, the inhibition in assay [2] turned out to be 86%. Take `COCCOCOc1c(C/C=C(\C)CCC(=O)OC)c(OC(=O)c2ccncc2)c(C)c2c1C(=O)OC2`: the result in assay [1] was inactive. In the case of `COc1c(C)c2c(c(O)c1C/C=C(\C)CCC(=O)O)C(=O)OC2` [MYCOPHENOLIC ACID], the outcome in assay [1], in assay [5], in assay [3] and in assay [7] was Active. For the same molecule, the pKd in assay [6] is 3.96. The Activity in assay [8] was 0.2 µM. As to `COC(=O)CC/C(C)=C/Cc1c(O)c(C)c2c(c1O)C(=O)OC2`, in assay [1], the outcome was inactive.

With `CCOC(=O)COc1c(C)c2c(c(OCOCCOC)c1C/C=C(\C)CCC(=O)OC)C(=O)OC2`, the result in assay [1] was inactive.
